Results published in article PMC8158801 (ACS Omega, 2021).

Legend:
[1] = tested on: Human hepatocellular carcinoma (HepG2) cell line; assay: Cytotoxic activity, MTT cell viability assay, HepG2; format: cell-based; parameters: unit not given beside the values; conditions: n = 3, reference standard
Outline: (§1)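 The defatted alcoholic root extract was tested at 4–500 μg/mL, with cisplatin as the reference standard, in an MTT cell-viability assay. Viability is expressed as % of untreated control. IC50 was derived by linear regression. Each point was run in triplicate and reported as mean ± SD.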

[2] = tested on: mouse myelogenous leukemia (M-NFS-60) cell line; assay: Cytotoxic activity, MTT cell viability assay, M-NFS-60; format: cell-based; parameters: unit not given beside the values; conditions: n = 3, reference standard
Outline: as §1

With N.N.[Cl][Pt][Cl] [cisplatin] the “IC50 against HepG2 cell line (unit not given)” value [1] was 3.25 ± 1.4 and the “IC50 against M-NFS-60 cell line (unit not given)” value [2] was 8.37 ± 0.25.
